Screening data deposited in PubChem BioAssay by several laboratories.
Rows were chosen to be rich in hits. Some 1.4% of all compounds tested hit in one or more screens of this group.
CHT allo act: CHT positive allosteric modulators, primary screen, cell-based, membrane potential dye, choline EC20. High affinity choline transporter 1 (Homo sapiens), Q9GZV3. CHT-expressing cells; stronger effect = higher value; LV-AA mutant CHT in HEK293 cells. B-score at 10 µM. 310,000 tested, 0.49% active;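 active = initial fluorescence not abnormally high and integrated response B-score, plate-corrected, over 3 SD above library mean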
TNAP inh hiacc: human TNAP enzyme inhibitors, primary screen, biochemical, luminescent, high phosphate acceptor level, uHTS | Alkaline phosphatase, tissue-nonspecific isozyme (Homo sapiens), P05186 | inhibition, % at 20 µM | 200,000 tested, 0.03% active | purified TNAP, CDP-star luminescence, 1 M DEA;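 active = over 50% inhibition of tissue-nonspecific alkaline phosphatase at 20 µM in the single-dose screen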;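 also: plate controls were DMSO wells for no effect and EDTA-quenched wells as full inhibition for full effect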
TNAP act hi DEA: TNAP activators at high phosphate acceptor level, primary screen, biochemical, luminescence, uHTS; AID 1136, 2008; purified TNAP, CDP-star luminescence, 1 M DEA, 30 min; stronger effect = higher value; 0 = EDTA background, 1 = DMSO-only activity; 200,000 tested, under 10 active; activation factor at 20 µM;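 active = activation factor at least 2 at 20 µM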
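Control set: EDTA negative control, DMSO positive control / Assay system: human TNAP / Quantity: TNAP 1/800 final / Evaluation: TNAP activation factor scaled between EDTA and DMSO control wells / Measured by: luminescent substrate turnover signal / Compound dosing: one dose, 20 µM / Times: 30 min enzyme reaction at room temperature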
CHT inh: inhibitors of human choline transporter CHT | High affinity choline transporter 1 (Homo sapiens), Q9GZV3 | CHT-expressing cells, membrane potential dye, choline response; stronger effect = lower value | 310,000 tested, 0.86% active | B-score at 10 µM;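 active = B-score over 3 SD under the library average, and starting fluorescence ratio not unusually high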;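 also: choline stimulus applied at its EC90 after an EC20 pre-addition; B-score computed on integrated fluorescence ratio after choline addition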
TNAP inh noacc: human TNAP enzyme inhibitors, primary screen, biochemical, luminescent, no phosphate acceptor, uHTS; Alkaline phosphatase, tissue-nonspecific isozyme (Homo sapiens), P05186; purified TNAP, CDP-star luminescence, 30 min; inhibition, % at 20 µM; 200,000 tested, 0.26% active;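 active = tissue-nonspecific alkaline phosphatase inhibition above about 50% at 20 µM in the single-dose screen, limit read from the data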;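 also: 0% = DMSO negative control and 100% = EDTA positive control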
ABCB6 inh 2: ABCB6 transporter inhibitors, primary screen, K562-ABCB6 cells, flow cytometry, MLPCN library; 360,000 tested, 0.19% active; fluorescence ratio to DMSO, % at 10 µM; ATP-binding cassette sub-family B member 6 (Homo sapiens), Q9NP58; K562-ABCB6 porphyrin accumulation, 1 h; stronger effect = lower value;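 active = fluorescence ratio to DMSO below 75%, the collection mean minus 3 SD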;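 also: signal is porphyrin accumulated inside mitochondria; 100% equals median channel fluorescence of DMSO control wells; lower ratio means ABCB6 inhibition with less porphyrin fluorescence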
CHT inh conf: CHT inhibitors, confirmation, cell-based, membrane potential dye, duplicate | shares compounds with CHT inh | CHT-expressing cells, choline membrane potential dye; LV-to-AA substituted CHT, HEK293 cells | CHT activity remaining % of control (stronger effect = lower value), % at 10 µM | 2,400 tested, 70% active | AID 493221, 2011;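 active = choline transporter activity left, mean of duplicates at 10 µM, below buffer-only control mean minus 3 SD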;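 also: depolarization triggered by choline at its EC90 following an EC20 pre-addition; 0% = hemicholinium-3 full block and 100% = buffer-only control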
HEK293 MPD ctr: membrane potential effects in parental HEK293, counter-screen for CHT inhibitor project, cell-based, membrane potential dye. shares compounds with CHT inh. choline response; active = decrease or increase beyond buffer ±3SD. membrane potential ratio readout (active if shifted either direction beyond buffer ±3SD; no single direction) at 10 µM. 2,400 tested, 4% active;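 also: parental cells lack the transporter so any hit is non-specific; ratio is peak minus trough fluorescence over baseline after EC90 choline challenge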
An asterisk follows results filed as active; i = inactive; . = not tested or not shown.

SMILES	CHT allo act	TNAP inh hiacc	TNAP act hi DEA	CHT inh	TNAP inh noacc	ABCB6 inh 2	CHT inh conf	HEK293 MPD ctr
NC(=O)CC(NC(=O)c1cccc(Br)c1)c1ccc(N2CCCCCC2)c([N+](=O)[O-])c1 (configuration not stated)	i	.	.	i	.	95.0	.	.
CCOC(=O)N1CCN(C(=O)CCCn2c(=O)[nH]c3ccccc3c2=O)CC1	i	-7.0	1.1	-5.88*	-6.7	91.0	5.0%*	i
COc1ccc(S(=O)(=O)NCC2CCCO2)cc1NC(=O)c1ccc(Cl)cc1 (configuration not stated)	i	.	.	i	.	103.0	.	.
COc1ccc2cc(S(=O)(=O)NC3CC(C)(C)NC(C)(C)C3)ccc2c1	i	.	.	i	.	96.0	.	.
O=C(CC(c1ccc(F)cc1)c1ccco1)N1CCCC1 (configuration not stated)	i	-2.5	1	i	-8.4	104.0	.	.
CCc1ccccc1NC(=O)C1CC(c2ccc(OC)cc2)=NO1 (configuration not stated)	i	.	.	-6.35*	.	101.0	48.3%*	i
O=C(c1cn(-c2ccccc2)nc1-c1cccs1)N1CCOCC1	i	-0.6	1	i	-5.9	89.0	.	.
O=C(Nc1ccc(F)cc1F)N1CCN(c2ncccn2)CC1	i	-1.7	1	i	-10.1	100.0	.	.
Cc1onc(-c2ccccc2Cl)c1C(=O)O/N=C(\N)c1ccc([N+](=O)[O-])o1	i	.	.	i	.	100.0	.	.
Cc1nc(CSc2nc3[nH]ncc3c(=O)n2-c2ccccc2)cs1	i	-4.0	1	i	-10.3	110.0	.	.
Cc1ccc(C)[n+](CC(=O)c2ccc(-c3ccccc3)cc2)c1	i	-1.4	1	-4.95*	-2.5	101.0	25.0%*	i
O=C(Nc1ccc(S(=O)(=O)NC2=NCCCCC2)cc1)C1COc2ccccc2O1 (configuration not stated)	i	.	.	-5.11*	.	109.0	40.0%*	i
CS(=O)(=O)Nc1ccc2c(c1)C(=O)OC2	i	-0.4	1	i	-8.8	95.0	.	.
O=C(CSCc1cnn(-c2ccccc2)c1-n1cccc1)NCc1cccs1	i	-5.1	1.1	-6.55*	-7.3	103.0	i	i
Cc1ccc(C)c(Cn2nnc3c(=O)[nH]c(C4CCCN(C(=O)C5CCC5)C4)nc32)c1 (configuration not stated)	i	-6.9	1.1	i	-9.0	102.0	.	.
CC(C)N(CCNC(=O)c1cn(C)c2ccc(S(=O)(=O)N(C)C)cc2c1=O)Cc1ccccc1	i	-8.2	1.1	i	12.4	95.0	.	.
Cc1cc(C)c(Cn2c3ccccc3c3cnn(CC(=O)NCCN4CCOCC4)c(=O)c32)c(C)c1	i	.	.	-11.7*	.	101.0	14.7%*	i
CCOC(=O)N1CCC(NC(=O)CSCc2cnn(-c3ccccc3)c2-n2cccc2)CC1	i	-3.9	1	-7.34*	-7.2	101.0	i	i
O=C(NNC(=S)Nc1ccc(F)cc1)C1CC1c1ccc(Cl)cc1 (configuration not stated)	i	-7.3	1.1	-9.82*	-137.9	94.0	13.7%*	i
CCOc1ccc(S(=O)(=O)NCCC(=O)N(CC)CC(=O)Nc2c(F)cccc2F)cc1	i	.	.	i	.	105.0	.	.
O=C1C(=O)N(CCCn2ccnc2)C(c2cccnc2)/C1=C(/O)c1ccc(F)cc1 (configuration not stated)	i	-0.2	1	i	-8.8	102.0	.	.
CCCc1ccc(OCc2ccc(C(=O)NCc3cccnc3)o2)c(OC)c1	i	0.3	1	-5.65*	-5.8	100.0	68.5%*	i
